# Experimental data from ChEMBL document CHEMBL1127562, “N-substituted spirosuccinimide, spiropyridazine, spiroazetidine, and acetic acid aldose reductase inhibitors derived from isoquinoline-1,3-diones. 2” (J Med Chem, 1994).
# The source made the active and inactive calls. No cut-off for these calls is given here.
# Assays:
# Rattus norvegicus [1] = assay: Tested for in vivo inhibition of galactitol accumulation in the sciatic nerve of galactose-fed rats at the dose of 47.7 (mg/kg/day); NS=Not significant; type: functional, organism-based
# Summary of the method: (§1)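 Rats were given a 20% galactose diet for 4 days, with the test compound administered in the diet. Sciatic nerve galactitol accumulation was measured, and activity is given as % inhibition at the stated daily dose (mg/kg/day). Values are mean ± SEM, n = 6 animals; p < 0.01 unless indicated. NS means no significant inhibition of polyol accumulation.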
# [2] = target: Aldo-keto reductase family 1 member B1 (Bos taurus) (UniProt P16116); assay: Inhibition of aldose reductase activity in partially purified bovine lens preparation at 10e-5 M
# Summary of the method: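 Partially purified bovine lens aldose reductase. Reduction of DL-glyceraldehyde substrate followed spectrophotometrically. Activity expressed as average inhibition at the tested concentrations, 1×10^-5, 1×10^-6, 1×10^-7 and 4×10^-6 M as printed; IC50 in M where given.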
# Rattus norvegicus [3] = assay: Tested for in vivo inhibition of galactitol accumulation in the lens of galactose-fed rats at the dose of 47.7 (mg/kg/day); NS=Not significant; type: functional, organism-based; settings: Lens of camera-type eye
# Rattus norvegicus [4] = assay: Tested for in vivo inhibition of galactitol accumulation in the sciatic nerve of galactose-fed rats at the dose of 50 (mg/kg/day); type: functional
# Summary of the method: (§2)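 Rats fed a 20% galactose diet for 4 days, with test compound given in the diet at the stated daily dose (mg/kg/day). Read-out is inhibition of galactitol (polyol) accumulation in sciatic nerve. Values are % inhibition, mean ± SEM of six animals; p < 0.01 unless marked (some p < 0.05). NS = no significant inhibition of polyol accumulation. Tolrestat was the reference standard.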
# Rattus norvegicus [5] = assay: Tested for in vivo inhibition of galactitol accumulation in the lens of galactose-fed rats at the dose of 50 (mg/kg/day); type: functional, Lens of camera-type eye
# [6] = target: Aldo-keto reductase family 1 member B1 (Bos taurus) (UniProt P16116); assay: Inhibition of aldose reductase activity in partially purified bovine lens preparation at 4*10 e-8 M
# Rattus norvegicus [7] = assay: Tested for in vivo inhibition of galactitol accumulation in the sciatic nerve of galactose-fed rats at the dose of 24.9 (mg/kg/day); NS=Not significant; type: functional, organism-based; summary of the method: as §1
# Rattus norvegicus [8] = assay: Tested for in vivo inhibition of galactitol accumulation in the lens of galactose-fed rats at the dose of 24.9 (mg/kg/day); NS=Not significant; type: functional, organism-based; settings: Lens of camera-type eye
# Rattus norvegicus [9] = assay: Tested for in vivo inhibition of galactitol accumulation in the sciatic nerve of galactose-fed rats at the dose of 55 (mg/kg/day); NS=Not significant; type: functional, organism-based; summary of the method: as §2
# Rattus norvegicus [10] = assay: Tested for in vivo inhibition of galactitol accumulation in the lens of galactose-fed rats at the dose of 69.2 (mg/kg/day); NS=Not significant; type: functional, organism-based; settings: Lens of camera-type eye
# Summary of the method: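 Galactosemic rats were fed 20% galactose for 4 days, with the compound mixed into the diet. […] galactitol accumulation was measured, and activity is given as % inhibition at the stated daily dose (mg/kg/day). Values are mean ± SEM of six animals; p < 0.01 unless indicated. NS means no significant inhibition of polyol accumulation.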
# Rattus norvegicus [11] = assay: Tested for in vivo inhibition of galactitol accumulation in the sciatic nerve of galactose-fed rats at the dose of 69.2 (mg/kg/day); NS=Not significant; type: functional, organism-based; summary of the method: as §2
# Rattus norvegicus [12] = assay: Tested for in vivo inhibition of galactitol accumulation in the lens of galactose-fed rats at the dose of 26.1 (mg/kg/day); NS=Not significant; type: functional, organism-based; settings: Lens of camera-type eye
# Rattus norvegicus [13] = assay: Tested for in vivo inhibition of galactitol accumulation in the sciatic nerve of galactose-fed rats at the dose of 26.1 (mg/kg/day); NS=Not significant; type: functional, organism-based; summary of the method: as §1
# Rattus norvegicus [14] = assay: Tested for in vivo inhibition of galactitol accumulation in the sciatic nerve of galactose-fed rats at the dose of 24.9 (mg/kg/day); type: functional; summary of the method: as §1
# Rattus norvegicus [15] = assay: Tested for in vivo inhibition of galactitol accumulation in the sciatic nerve of galactose-fed rats at the dose of 25 (mg/kg/day); NS=Not significant; type: functional, organism-based; summary of the method: as §1
# Rattus norvegicus [16] = assay: Tested for in vivo inhibition of galactitol accumulation in the lens of galactose-fed rats at the dose of 25 (mg/kg/day); NS=Not significant; type: functional, organism-based; settings: Lens of camera-type eye
# Rattus norvegicus [17] = assay: Tested for in vivo inhibition of galactitol accumulation in the sciatic nerve of galactose-fed rats at the dose of 1.1 (mg/kg/day); type: functional; summary of the method: as §1
# Rattus norvegicus [18] = assay: Tested for in vivo inhibition of galactitol accumulation in the sciatic nerve of galactose-fed rats at the dose of 1.0 (mg/kg/day); NS=Not significant
# Rattus norvegicus [19] = assay: Tested for in vivo inhibition of galactitol accumulation in the sciatic nerve of galactose-fed rats at the dose of 25.2 (mg/kg/day); NS=Not significant; type: functional, organism-based; summary of the method: as §1
# Rattus norvegicus [20] = assay: Tested for in vivo inhibition of galactitol accumulation in the lens of galactose-fed rats at the dose of 25.2 (mg/kg/day); NS=Not significant; type: functional, organism-based; settings: Lens of camera-type eye
# Rattus norvegicus [21] = assay: Tested for in vivo inhibition of galactitol accumulation in the lens of galactose-fed rats at the dose of 55 (mg/kg/day); NS=Not significant; type: functional, organism-based; settings: Lens of camera-type eye
# Rattus norvegicus [22] = assay: Tested for in vivo inhibition of galactitol accumulation in the sciatic nerve of galactose-fed rats at the dose of 25.1 (mg/kg/day); NS=Not significant; type: functional, organism-based; summary of the method: as §1
compound,measurement,setting,value
COC(=O)NC(=O)CC1C(=O)N(C)C(=O)c2ccc([N+](=O)[O-])cc21 (configuration not stated),inhibition,Rattus norvegicus [1],inactive
same,inhibition,[2],67%
same,inhibition,Rattus norvegicus [3],inactive
NN1C(=O)CC2(C1=O)C(=O)N(Cc1nc3cc(C(F)(F)F)ccc3s1)C(=O)c1ccc(F)cc12 (configuration not stated),inhibition,[2],inactive
same,Inhibition,Rattus norvegicus [4],97%
same,Inhibition,Rattus norvegicus [5],31%
COC(=O)NC(=O)CC1C(=O)N(C)C(=O)c2cc(Br)c(OC)cc21 (configuration not stated),inhibition,[2],29%
O=C(O)CC1C(=O)N(Cc2ccc(Br)cc2F)C(=O)c2cc(F)ccc21 (configuration not stated),inhibition,[6],42%
O=C1Cc2c(n(Cc3ccc(Br)cc3F)c(=O)c3ccccc23)O1,inhibition,[6],32%
same,inhibition,Rattus norvegicus [7],inactive
same,inhibition,Rattus norvegicus [8],inactive
CN1NC(=O)C2(CC1=O)C(=O)N(Cc1ccc(Br)cc1F)C(=O)c1ccccc12 (configuration not stated),inhibition,[2],inactive
same,inhibition,Rattus norvegicus [9],inactive
CN1C(=O)c2ccccc2C(CC(N)=O)C1=O (configuration not stated),inhibition,[2],inactive
same,inhibition,Rattus norvegicus [10],inactive
same,inhibition,Rattus norvegicus [11],inactive
O=C(O)CC1C(=O)N(Cc2ccc(Br)cc2F)C(=O)c2cc(Cl)ccc21 (configuration not stated),inhibition,Rattus norvegicus [12],inactive
same,inhibition,Rattus norvegicus [13],inactive
same,inhibition,[6],30%
O=C(O)CC1C(=O)N(Cc2ccc(C(F)(F)F)cc2)C(=O)c2ccccc21 (configuration not stated),inhibition,[2],43%
O=C(O)CC1C(=O)N(Cc2ccc(Br)cc2F)C(=O)c2ccc(F)cc21 (configuration not stated),inhibition,[6],80%
same,Inhibition,Rattus norvegicus [14],47%
same,inhibition,Rattus norvegicus [8],inactive
NC(=O)CC1C(=O)N(Cc2ccc(Br)cc2F)C(=O)c2cc(F)ccc21 (configuration not stated),inhibition,Rattus norvegicus [15],inactive
same,inhibition,[2],inactive
same,inhibition,Rattus norvegicus [16],inactive
CN1C(=O)CC2(C1=O)C(=O)N(Cc1ccc(Br)cc1F)C(=O)c1ccccc12 (configuration not stated),Inhibition,Rattus norvegicus [17],76%
same,inhibition,[2],inactive
COC(=O)NC(=O)CC1C(=O)N(C)C(=O)c2cc(Cl)c(Cl)cc21 (configuration not stated),inhibition,Rattus norvegicus [1],inactive
same,inhibition,[2],90%
same,inhibition,Rattus norvegicus [3],inactive
CCCN1C(=O)CC2(C1=O)C(=O)N(Cc1ccc(Br)cc1F)C(=O)c1ccc(F)cc12 (configuration not stated),inhibition,Rattus norvegicus [18],inactive
same,inhibition,[2],inactive
NC(=O)CC1C(=O)N(Cc2ccc(Br)cc2F)C(=O)c2ccccc21 (configuration not stated),inhibition,Rattus norvegicus [19],inactive
same,inhibition,[2],inactive
same,inhibition,Rattus norvegicus [20],inactive
CNC(=O)CC1C(=O)N(Cc2ccc(Br)cc2F)C(=O)c2ccccc21 (configuration not stated),inhibition,[2],62%
O=C(O)CN1C(=O)c2ccccc2C(Cc2ccc(Br)cc2F)C1=O (configuration not stated),inhibition,Rattus norvegicus [21],inactive
same,inhibition,Rattus norvegicus [9],inactive
NN1C(=O)CC2(C1=O)C(=O)N(Cc1nc3cc(C(F)(F)F)ccc3s1)C(=O)c1ccccc12 (configuration not stated),inhibition,[2],inactive
same,Inhibition,Rattus norvegicus [4],96%
same,Inhibition,Rattus norvegicus [5],61%
CN1C(=O)CC2(C1=O)C(=O)N(Cc1ccc(C(F)(F)F)cc1)C(=O)c1ccccc12 (configuration not stated),inhibition,[2],inactive
same,inhibition,Rattus norvegicus [22],inactive
CC(C)=NN1C(=O)CC2(C(=O)N(Cc3nc4cc(C(F)(F)F)ccc4s3)C(=O)c3ccccc32)C1=O (configuration not stated),inhibition,[2],inactive
same,Inhibition,Rattus norvegicus [4],95%
same,Inhibition,Rattus norvegicus [5],37%
